Data set [1] is described as follows: folding enthalpy; higher = less favourable; fluorescence melt of hairpins on a sequencing array, two-state fit. The following applies: sodium 0.088 M. In a few lines:
(§1)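 Cy3 fluorescence of library hairpins on a sequenced MiSeq flow cell, with annealed Cy3 and quencher oligos, was imaged in 50 mM Na-HEPES pH 8.0, 25 mM NaCl in 2.5 °C steps up to 60 °C. Signals were normalised to pre-quench Cy3 and to control variants. Melting temperature and folding enthalpy came from bootstrapped two-state fits, inverse-variance combined over four replicates. Fitted temperatures were raised by 9.35 °C to match UV melts.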

Data set [2] is described as follows: melting temperature; fluorescence melt of hairpins on a sequencing array, two-state fit, raised by 9.35 °C to match UV melts. The following applies: sodium 0.088 M. The method in brief:
as §1

Turning to GTACGTGGAAACGCGTAC (((((.(....).))))), the folding enthalpy in data set [1] was -32.2 kcal/mol. For the same sequence, in data set [2], the Tm came out at 52.7 °C.
In the case of GTACTAGGAAACTAGTGC (.(((((....))))).), in data set [1], the folding enthalpy is -26.9 kcal/mol. Besides, the Tm in data set [2] is 42.8 °C.
On to GTACTAGGAAACTGGTAC ((((.((....)).)))), for which the folding enthalpy in data set [1] is -31.4 kcal/mol. Besides, the Tm in data set [2] worked out at 42.2 °C.
In the same order, the values of GTACTCACGAAAGTGTAC (((..(((....)))))) are -11 kcal/mol and 31.9 °C.
With GTACTCGAAAGAGGATAC ((((((....)))..))), in data set [1], the folding enthalpy was -13.2 kcal/mol. Moreover, the Tm in data set [2] is 28.5 °C.
Regarding GTACTCGAAAGAGGTTAC ((((((....)))..))), the folding enthalpy in data set [1] was -8.46 kcal/mol. Further, the Tm in data set [2] was 26.6 °C.
GTACTCGAAAGAGTTTAC ((((((....)))..))): the folding enthalpy in data set [1] is -9.32 kcal/mol. In addition, the Tm in data set [2] was 30 °C.
For the sequence GTACTGACGAAAGTCTAC (((..(((....)))))), the folding enthalpy in data set [1] is -6.65 kcal/mol. For the same sequence, the Tm in data set [2] amounted to 21.8 °C.
GTACTGCGAAAGCAATAC (((.(((....))).))): the folding enthalpy in data set [1] is -21.6 kcal/mol. Further, the Tm in data set [2] is 37.4 °C.
For GTACTGCGAAAGCATTAC (((.(((....))).))), the folding enthalpy in data set [1] is -22.5 kcal/mol. For the same sequence, the Tm in data set [2] is 41.7 °C.
The corresponding values for GTACTGGCGAAAGCCTAC (((..(((....)))))) are -11 kcal/mol and 26.3 °C.
For the sequence GTACTGGGAAACCAGTGC (.(((((....))))).), the folding enthalpy in data set [1] is -22.6 kcal/mol. The Tm in data set [2] was found to be 50.2 °C.
In the same order, the values of GTACTTCGAAAGAATTAC (((.(((....))).))) are -18.6 kcal/mol and 32.2 °C.
The corresponding values for GTAGAACCGAAAGGTTAC (((..(((....)))))) are -13.3 kcal/mol and 32.5 °C.
Turning to GTAGAACGAAAGTTGTAC (((.(((....))).))), the folding enthalpy in data set [1] was -31.7 kcal/mol. The Tm in data set [2] came to 42.8 °C.
Turning to GTAGAAGGAAACCTCTAC (((((.(....).))))), the folding enthalpy in data set [1] was -18.1 kcal/mol. For the same sequence, the Tm in data set [2] stood at 33.4 °C.
In the same order, the values of GTAGAAGGAAACTTCTGC (.(((((....))))).) are -23.1 kcal/mol and 39 °C.
The corresponding values for GTAGACCGAAAGGTATAC (((.(((....))).))) are -36 kcal/mol and 51.7 °C.
For GTAGACCGAAAGGTTTAC (((.(((....))).))), in data set [1], the folding enthalpy was -27.9 kcal/mol. Moreover, the Tm in data set [2] was determined as 48.5 °C.
In the same order, the values of GTAGACGAAAGTCACTAC ((((((....)))..))) are -14.2 kcal/mol and 41.1 °C.
The corresponding values for GTAGACGAAAGTCAGTAC ((((((....)))..))) are -9.2 kcal/mol and 28.6 °C.
As for GTAGACGAAAGTCCTAC ((((((....))).))), in data set [1], the folding enthalpy was -19.7 kcal/mol. Moreover, in data set [2], the Tm worked out at 36.4 °C.
In the same order, the values of GTAGACGAAAGTCGGTAC ((((((....)))..))) are -11.8 kcal/mol and 34.6 °C.
Take GTAGACGAAAGTCGTAC ((((((....))).))): in data set [1], the folding enthalpy is -23.6 kcal/mol. In addition, the Tm in data set [2] was determined as 49.9 °C.
On to GTAGACGGAAACATCTAC (((((.(....).))))), for which, in data set [1], the folding enthalpy is -21 kcal/mol. Also, the Tm in data set [2] is 31 °C.
As for GTAGACGGAAACGTCTGC (.(((((....))))).), the folding enthalpy in data set [1] was -24.6 kcal/mol. In addition, in data set [2], the Tm came out at 55.1 °C.
For the sequence GTAGAGGAAACTCTAC ((((((....)))))), in data set [1], the folding enthalpy was -25.3 kcal/mol. The Tm in data set [2] amounted to 49.1 °C.
As for GTAGAGTCGAAAGACTAC (((..(((....)))))), in data set [1], the folding enthalpy was -10.8 kcal/mol. Moreover, in data set [2], the Tm amounted to 35.1 °C.
Turning to GTAGATGGAAACACCTAC ((((.((....)).)))), the folding enthalpy in data set [1] is -20.9 kcal/mol. In data set [2], the Tm was found to be 32.9 °C.
In the same order, the values of GTAGCACCGAAAGGTTAC (((..(((....)))))) are -8.52 kcal/mol and 29.2 °C.
For GTAGCACGAAAGTGGTAC (((.(((....))).))), the folding enthalpy in data set [1] was -33.7 kcal/mol. Further, the Tm in data set [2] is 60.9 °C.
Consider GTAGCCCGAAAGGGATAC (((.(((....))).))), for which, in data set [1], the folding enthalpy is -33.7 kcal/mol. The Tm in data set [2] was determined as 64.3 °C.
Take GTAGCCCGAAAGGGTAC (((.(((....)))))): the folding enthalpy in data set [1] is -17.7 kcal/mol. For the same sequence, the Tm in data set [2] came out at 48.6 °C.
In the same order, the values of GTAGCCGAAAGGCGCTAC ((((((....)))..))) are -9.33 kcal/mol and 42.8 °C.
On to GTAGCCGAAAGGCGTAC ((((((....))).))), for which the folding enthalpy in data set [1] was -15.7 kcal/mol. The Tm in data set [2] stood at 57.5 °C.
Regarding GTAGCCGAAAGGCTTAC ((((((....))).))), in data set [1], the folding enthalpy is -10.3 kcal/mol. In addition, in data set [2], the Tm was 43.1 °C.

Values taken from the array DNA melting data of Ke et al. (doi:10.1101/2024.01.08.574731).
